From ChEMBL document CHEMBL4354865 (J Med Chem, 2020)

Columns and labels:
[1] = Cytotoxicity against human A375 cells assessed as cell viability at 1 uM measured after 48 hrs by MTT assay relative to control; assay type: cell-based, A-375; settings: read-out: Activity
How it was run: (§1)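 A375 cells, unstimulated or stimulated with recombinant human IFN-γ, were left untreated or treated with 1 µM compound for 48 h. L-Kyn was measured by HPLC and cell viability was assessed.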

[2] = target: T1, Indoleamine 2,3-dioxygenase 1 (Homo sapiens, UniProt P14902); assay: Inhibition of IDO1 in IFNgamma-stimulated human A375 cells assessed as reduction in L-Kyn level at 1 uM measured after 48 hrs by HPLC analysis relative to control; how it was run: as §1
Target sequence in this assay (P14902 whole entry, looked up): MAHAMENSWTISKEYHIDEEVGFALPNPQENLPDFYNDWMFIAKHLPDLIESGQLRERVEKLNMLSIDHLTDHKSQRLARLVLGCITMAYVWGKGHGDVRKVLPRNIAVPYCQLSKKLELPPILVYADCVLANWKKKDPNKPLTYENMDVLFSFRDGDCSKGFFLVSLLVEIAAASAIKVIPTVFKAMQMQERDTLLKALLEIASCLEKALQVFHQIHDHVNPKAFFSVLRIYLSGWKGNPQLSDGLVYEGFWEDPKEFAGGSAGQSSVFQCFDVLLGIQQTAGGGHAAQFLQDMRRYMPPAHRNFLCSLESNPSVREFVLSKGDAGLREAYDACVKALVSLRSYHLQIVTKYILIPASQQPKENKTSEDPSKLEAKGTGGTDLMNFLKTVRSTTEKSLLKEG

[3] = target: T1, Indoleamine 2,3-dioxygenase 1; assay: Inhibition of IDO1 in IFNgamma-stimulated human A375 cells assessed as reduction in L-Kyn level measured after 48 hrs by HPLC analysis
Target sequence in this assay (P14902 whole entry): as the sequence (P14902 whole entry, looked up) above

Monocyte [4] = assay: Cytotoxicity against PDAC patient derived monocytes assessed as reduction in cell viability at 30 uM measured after 24 hrs by Annexin-V APC/7-AAD staining based flow cytometric analysis; settings: human
How it was run: (§2)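 Monocytes from healthy donors (n=3) and from PDAC patients (n=3) were treated for 24 h, with DMSO as control. Viability was normalized to untreated cells. Healthy-donor cells received a range of concentrations; PDAC cells received 30 µM.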

Monocyte [5] = assay: Cytotoxicity against human monocytes assessed as reduction in cell viability at 30 uM measured after 24 hrs by Annexin-V APC/7-AAD staining based flow cytometric analysis; how it was run: as §2
[6] = Chemical stability of the compound; assay type: physicochemical

Row | Compound | inhibition [2] [%] | IC50 [3] [nM] | Stability [6] | viability at 48 h, 1 µM [1] [%] | Activity (Monocyte [4]) | Activity (Monocyte [5])
1 | O=C(CNC(=O)c1ccccc1)NCc1cccc(Cn2cnc3ccccc32)c1 | 13 | – | – | 99 | – | –
2 | O=C(NCc1cccc(Cn2cnc3ccccc32)c1)c1ccccc1 | 32 | – | – | 98 | – | –
3 | NCCCC(=O)NCc1cccc(Cn2cnc3ccccc32)c1 | 0 | – | – | 100 | – | –
4 | NS(=O)(=O)NCCNc1nonc1C(=NO)Nc1ccc(F)c(Br)c1 [EPACADOSTAT] | – | – | – | 97 | Non-Toxic | Non-Toxic
5 | O=C(NCc1cccc(Cn2cnc3ccc(Br)cc32)c1)c1cc(Br)c[nH]1 | 98 | 19 | Unstable | 99 | – | –
6 | O=C(NCc1cccc(Cn2cnc3ccccc32)c1)c1ccco1 | 25 | – | – | 100 | – | –
7 | O=C(Cc1ccc2c(c1)OCO2)NCc1cccc(Cn2cnc3ccccc32)c1 | 5 | – | – | 96 | – | –
8 | N#Cc1ccc(C(=O)NCc2cccc(Cn3cnc4ccccc43)c2)c(F)c1 | 37 | – | – | 99 | – | –
9 | COc1ccc2[nH]c(C(=O)NCc3cccc(Cn4cnc5ccccc54)c3)cc2c1 | – | – | – | 55 | – | –
10 | CC(=O)NCC(=O)NCc1cccc(Cn2cnc3ccccc32)c1 | 0 | – | – | 100 | – | –

The next lines start with results.

Row | inhibition [2] [%] | IC50 [3] [nM] | Stability [6] | Compound | viability at 48 h, 1 µM [1] [%] | Activity (Monocyte [4]) | Activity (Monocyte [5])
11 | 71 | 781 | – | O=C(NCc1cccc(Cn2cnc3ccccc32)c1)c1cc2cc(O)ccc2[nH]1 | 99 | – | –
12 | 72 | – | – | O=C(NCc1cccc(Cn2cnc3ccccc32)c1)c1ccc[nH]1 | 94 | – | –
13 | 98 | 134 | – | O=C(NCc1cccc(Cn2cnc3ccccc32)c1)c1ccc(Br)cc1 | 96 | – | –
14 | 62 | – | – | O=C(NCc1cccc(Cn2cnc3ccccc32)c1)c1cccs1 | 98 | – | –
15 | 88 | 961 | – | O=C(NCc1cccc(Cn2cnc3ccccc32)c1)c1ccc(F)cc1 | 89 | – | –
